Data from ChEMBL document CHEMBL3271988, “Nitrogen analogues of 1,4-benzoquinones. Activities against the ascitic sarcoma 180 of mice” (J Med Chem, 1978).
Calls of active or inactive are those of the source. No cut-off for these calls is given here.

Legend:
[1] = Half life of the compound in water at pH 7 at 25 degC by spectrophotometry; assay type: physicochemical
How it was run: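 Compound dissolved in absolute ethanol, then diluted into 0.01 M Tris buffer brought to pH 7 with HCl, 25 °C. Absorbance at λmax followed over hours or days; log absorbance vs time fitted by least squares, rate constant and half-time taken from the slope.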

[2] = Acute toxicity in single ip dosed Swiss mouse assessed as death up to 5 days; assay type: organism-based; conditions: in vivo
How it was run: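 Male Swiss mice given one ip dose. LD50 taken as the single dose killing 50% of animals within 5 days.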

[3] = test system: Sarcoma-180; assay: Antitumor activity against mouse Sarcoma 180 cells allografted in Swiss mouse assessed as survival time at 22.5 mg/kg, ip three doses were given at 24 hrs interval starting 24 hrs after allograft injection relative to control; assay type: functional; conditions: route intraperitoneal
How it was run: (§1)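 Swiss mice inoculated ip with 10^6 ascitic sarcoma 180 cells. Compound given ip daily ×3 at 24-h intervals, starting 24 h after inoculation. Controls received isotonic saline on the same schedule; 6 mice per group. Mice alive at 60 days counted as 60 days in mean survival (±SD).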

[4] = Redox potential of the compound in alcohol-water solution; conditions: buffer
[5] = test system: Sarcoma-180; assay: Antitumor activity against mouse Sarcoma 180 cells allografted in Swiss mouse assessed as weight gain at 22.5 mg/kg, ip three doses were given at 24 hrs interval starting 24 hrs after allograft injection measured after 3 days relative to control; assay type: functional; conditions: route intraperitoneal
How it was run: (§2)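 Ascitic sarcoma 180 model in Swiss mice: 10^6 cells ip, then three ip doses at 24-h intervals beginning 24 h later. Mice were weighed 1 day after cell injection and again 3 days later (24 h after the third dose). Percent weight gain of treated mice was compared with saline-treated controls on the same schedule.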

[6] = test system: Sarcoma-180; assay: Antitumor activity against mouse Sarcoma 180 cells allografted in Swiss mouse at 22.5 mg/kg, ip three doses were given at 24 hrs interval starting 24 hrs after allograft injection relative to control; assay type: functional; conditions: route intraperitoneal
How it was run: (§3)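 Swiss mice received 10^6 ascitic sarcoma 180 cells ip, then three ip doses 24 h apart starting at 24 h. Controls got isotonic salt solution on the same schedule. T/C% is mean survival time of treated over controls (6 mice per group).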

[7] = test system: Sarcoma-180; assay: Antitumor activity against mouse Sarcoma 180 cells allografted in Swiss mouse assessed as weight gain at 200 mg/kg, ip three doses were given at 24 hrs interval starting 24 hrs after allograft injection measured after 3 days relative to control; assay type: functional; conditions: route intraperitoneal; how it was run: as §2
[8] = test system: Sarcoma-180; assay: Antitumor activity against mouse Sarcoma 180 cells allografted in Swiss mouse at 200 mg/kg, ip three doses were given at 24 hrs interval starting 24 hrs after allograft injection relative to control; assay type: functional; conditions: route intraperitoneal; how it was run: as §3
[9] = test system: Sarcoma-180; assay: Antitumor activity against mouse Sarcoma 180 cells allografted in Swiss mouse assessed as survival time at 200 mg/kg, ip three doses were given at 24 hrs interval starting 24 hrs after allograft injection relative to control; assay type: functional; conditions: route intraperitoneal; how it was run: as §1
[10] = test system: Sarcoma-180; assay: Antitumor activity against mouse Sarcoma 180 cells allografted in Swiss mouse assessed as survival at 200 mg/kg, ip three doses were given at 24 hrs interval starting 24 hrs after allograft injection measured after 5 days; assay type: functional, organism-based; set-up: dose 200 mg/kg
How it was run: (§4)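 Swiss mice were injected ip with 10^6 ascitic sarcoma 180 cells. Three daily ip doses followed, the first 24 h after cell injection. The read-out was the number of mice surviving at 5 days, out of 6 treated.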

[11] = test system: Sarcoma-180; assay: Antitumor activity against mouse Sarcoma 180 cells allografted in Swiss mouse assessed as survival time at 8 mg/kg, ip three doses were given at 24 hrs interval starting 24 hrs after allograft injection relative to control; assay type: functional; conditions: route intraperitoneal; how it was run: as §1
[12] = test system: Sarcoma-180; assay: Antitumor activity against mouse Sarcoma 180 cells allografted in Swiss mouse assessed as weight gain at 8 mg/kg, ip three doses were given at 24 hrs interval starting 24 hrs after allograft injection measured after 3 days relative to control; assay type: functional; conditions: route intraperitoneal; how it was run: as §2
[13] = test system: Sarcoma-180; assay: Antitumor activity against mouse Sarcoma 180 cells allografted in Swiss mouse at 8 mg/kg, ip three doses were given at 24 hrs interval starting 24 hrs after allograft injection relative to control; assay type: functional; conditions: route intraperitoneal
How it was run: (§5)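 Swiss mice given 10^6 ascitic sarcoma 180 cells ip; three ip doses at 24-h intervals starting 24 h later; controls received isotonic salt solution on the same schedule. […] Cures = alive without cancer cells at 60 days.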

[14] = test system: Sarcoma-180; assay: Antitumor activity against mouse Sarcoma 180 cells allografted in Swiss mouse assessed as survival at 8 mg/kg, ip three doses were given at 24 hrs interval starting 24 hrs after allograft injection measured after 5 days; assay type: functional, organism-based; set-up: dose 8 mg/kg; how it was run: as §4
[15] = test system: Sarcoma-180; assay: Antitumor activity against mouse Sarcoma 180 cells allografted in Swiss mouse assessed as cure at 8 mg/kg, ip three doses were given at 24 hrs interval starting 24 hrs after allograft injection measured after 60 days; assay type: functional, organism-based; set-up: dose 8 mg/kg
How it was run: (§6)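 Swiss mice given 10^6 ascitic sarcoma 180 cells ip. Starting 24 h later, three ip doses were given 24 h apart. Controls got isotonic salt solution on the same schedule. A cure was a mouse alive with no evidence of cancer cells 60 days after cell injection, reported per 6 mice.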

[16] = test system: Sarcoma-180; assay: Antitumor activity against mouse Sarcoma 180 cells allografted in Swiss mouse assessed as cure at 9 mg/kg, ip three doses were given at 24 hrs interval starting 24 hrs after allograft injection measured after 60 days; assay type: functional, organism-based; set-up: dose 9 mg/kg; how it was run: as §6
[17] = test system: Sarcoma-180; assay: Antitumor activity against mouse Sarcoma 180 cells allografted in Swiss mouse assessed as weight gain at 9 mg/kg, ip three doses were given at 24 hrs interval starting 24 hrs after allograft injection measured after 3 days relative to control; assay type: functional; conditions: route intraperitoneal; how it was run: as §2
[18] = test system: Sarcoma-180; assay: Antitumor activity against mouse Sarcoma 180 cells allografted in Swiss mouse at 9 mg/kg, ip three doses were given at 24 hrs interval starting 24 hrs after allograft injection relative to control; assay type: functional; conditions: route intraperitoneal; how it was run: as §5
[19] = test system: Sarcoma-180; assay: Antitumor activity against mouse Sarcoma 180 cells allografted in Swiss mouse assessed as survival time at 9 mg/kg, ip three doses were given at 24 hrs interval starting 24 hrs after allograft injection relative to control; assay type: functional; conditions: route intraperitoneal; how it was run: as §1
[20] = test system: Sarcoma-180; assay: Antitumor activity against mouse Sarcoma 180 cells allografted in Swiss mouse assessed as survival at 9 mg/kg, ip three doses were given at 24 hrs interval starting 24 hrs after allograft injection measured after 5 days; assay type: functional, organism-based; set-up: dose 9 mg/kg; how it was run: as §4
[21] = test system: Sarcoma-180; assay: Antitumor activity against mouse Sarcoma 180 cells allografted in Swiss mouse at 90 mg/kg, ip three doses were given at 24 hrs interval starting 24 hrs after allograft injection relative to control; assay type: functional; conditions: route intraperitoneal; how it was run: as §5
[22] = test system: Sarcoma-180; assay: Antitumor activity against mouse Sarcoma 180 cells allografted in Swiss mouse assessed as survival time at 90 mg/kg, ip three doses were given at 24 hrs interval starting 24 hrs after allograft injection relative to control; assay type: functional; conditions: route intraperitoneal; how it was run: as §1
[23] = test system: Sarcoma-180; assay: Antitumor activity against mouse Sarcoma 180 cells allografted in Swiss mouse assessed as survival at 90 mg/kg, ip three doses were given at 24 hrs interval starting 24 hrs after allograft injection measured after 5 days; assay type: functional, organism-based; set-up: dose 90 mg/kg; how it was run: as §4
[24] = test system: Sarcoma-180; assay: Antitumor activity against mouse Sarcoma 180 cells allografted in Swiss mouse assessed as weight gain at 90 mg/kg, ip three doses were given at 24 hrs interval starting 24 hrs after allograft injection measured after 3 days relative to control; assay type: functional; conditions: route intraperitoneal; how it was run: as §2
[25] = test system: Sarcoma-180; assay: Antitumor activity against mouse Sarcoma 180 cells allografted in Swiss mouse assessed as weight gain at 5 mg/kg, ip three doses were given at 24 hrs interval starting 24 hrs after allograft injection measured after 3 days relative to control; assay type: functional; conditions: route intraperitoneal; how it was run: as §2
[26] = test system: Sarcoma-180; assay: Antitumor activity against mouse Sarcoma 180 cells allografted in Swiss mouse assessed as survival time at 5 mg/kg, ip three doses were given at 24 hrs interval starting 24 hrs after allograft injection relative to control; assay type: functional; conditions: route intraperitoneal; how it was run: as §1
[27] = test system: Sarcoma-180; assay: Antitumor activity against mouse Sarcoma 180 cells allografted in Swiss mouse assessed as survival at 5 mg/kg, ip three doses were given at 24 hrs interval starting 24 hrs after allograft injection measured after 5 days; assay type: functional, organism-based; set-up: dose 5 mg/kg; how it was run: as §4
[28] = test system: Sarcoma-180; assay: Antitumor activity against mouse Sarcoma 180 cells allografted in Swiss mouse at 5 mg/kg, ip three doses were given at 24 hrs interval starting 24 hrs after allograft injection relative to control; assay type: functional; conditions: route intraperitoneal; how it was run: as §3

SMILES: O=C1C(Br)=CC(=NCl)C=C1Br
- half-life [1]: 23.3 h
- LD50 at 120 h [2]: 63 mg/kg
- Survival [3]: 41 days
- Redox potential [4]: 0.665 V
- Activity [5]: -25%
- T/C [6]: 218%

SMILES: O=C1C=C/C(=N/O)C(I)=C1
- LD50 at 120 h [2]: 550 mg/kg
- Redox potential [4]: 0.531 V
- Activity [7]: 0%
- T/C [8]: 171%
- Survival [9]: 23.7 days
- Activity [10]: Active

SMILES: O=C1C(Cl)=CC(=NBr)C=C1Cl
- half-life [1]: 3.7 h
- Survival [11]: 27.2 days
- LD50 at 120 h [2]: 20 mg/kg
- Activity [12]: -5.1%
- T/C [13]: 165%
- Activity [14]: Active
- Activity [15]: inactive

SMILES: O=C1C(Br)=CC(=NBr)C=C1Br
- Activity [16]: inactive
- half-life [1]: 10.4 h
- LD50 at 120 h [2]: 25 mg/kg
- Activity [17]: -3%
- T/C [18]: 178%
- Redox potential [4]: 0.678 V
- Survival [19]: 22.8 days
- Activity [20]: Active

SMILES: O=C1C=C/C(=N/O)C(Cl)=C1
- T/C [21]: 304%
- Survival [22]: 39 days
- LD50 at 120 h [2]: 380 mg/kg
- Activity [23]: Active
- Redox potential [4]: 0.537 V
- Activity [24]: -2.4%

SMILES: O=C1C=CC(=NCl)C=C1
- half-life [1]: 35.3 h
- Activity [25]: -6.9%
- LD50 at 120 h [2]: 12.5 mg/kg
- Survival [26]: 40.5 days
- Redox potential [4]: 0.652 V
- Activity [27]: Active
- T/C [28]: 246%
